# Measurements published in PMC2217204 (The Journal of General Physiology, 2000).
# Values joined by “and” are separate entries in the source; they are usually repeats but may differ in a detail not shown here. Equal values may be shown once. Read-outs that look alike come from different tables or passages of the source.
# Key:
# KACh channel [1] = target: T1, KACh channel (Rattus norvegicus, UniProt P48548+P63251); assay type: cell-based; settings: for τo1: 100 μM phospholipid, inside-out, n = 3
# T1 sequence (P63251 1-501): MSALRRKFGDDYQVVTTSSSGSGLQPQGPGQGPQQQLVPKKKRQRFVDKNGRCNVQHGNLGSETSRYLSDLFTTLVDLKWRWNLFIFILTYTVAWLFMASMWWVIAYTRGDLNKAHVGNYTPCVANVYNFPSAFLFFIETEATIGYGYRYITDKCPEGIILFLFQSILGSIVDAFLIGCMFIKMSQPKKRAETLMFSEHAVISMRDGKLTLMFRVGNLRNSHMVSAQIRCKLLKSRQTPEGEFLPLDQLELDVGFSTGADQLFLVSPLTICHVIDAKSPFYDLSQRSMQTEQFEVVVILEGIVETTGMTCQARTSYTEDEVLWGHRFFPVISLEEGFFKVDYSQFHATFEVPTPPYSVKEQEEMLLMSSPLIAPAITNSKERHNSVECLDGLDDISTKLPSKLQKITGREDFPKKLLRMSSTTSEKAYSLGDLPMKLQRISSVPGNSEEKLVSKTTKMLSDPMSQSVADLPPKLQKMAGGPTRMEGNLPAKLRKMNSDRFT
# T1 sequence (P48548 1-419): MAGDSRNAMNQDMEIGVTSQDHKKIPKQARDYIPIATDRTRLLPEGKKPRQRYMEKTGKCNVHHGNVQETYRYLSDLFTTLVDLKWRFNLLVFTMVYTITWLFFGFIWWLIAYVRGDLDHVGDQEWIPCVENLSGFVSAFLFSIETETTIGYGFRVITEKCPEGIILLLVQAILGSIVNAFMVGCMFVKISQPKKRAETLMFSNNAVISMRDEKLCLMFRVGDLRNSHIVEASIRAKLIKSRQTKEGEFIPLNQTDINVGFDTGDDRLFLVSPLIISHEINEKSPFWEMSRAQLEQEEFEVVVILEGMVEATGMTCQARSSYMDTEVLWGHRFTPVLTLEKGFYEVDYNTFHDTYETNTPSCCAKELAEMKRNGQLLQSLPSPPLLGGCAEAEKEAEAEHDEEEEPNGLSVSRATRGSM
# KACh channel [2] = target: T1, KACh channel; assay type: cell-based; settings: for K 1/2 (effect on ATP-dependent gating of KACh channel) / IC50: atrial inside-out patches, 100 μM GTP and 4 mM ATP, lipid 0.1, 1, 3, 10 and 30 μM, n = 3 each; for reversal of inhibition of ATP-dependent gating: fatty acid–free albumin 50 μg/ml
# K1 channel = assay: ATP-activated background K1 channel, atrial inside-out patches; assay type: cell-based, rat; settings: 4 mM ATP in bath, inside-out atrial patch
# KACh channel [3] = target: T1, KACh channel; assay type: cell-based; settings: 4 mM ATP with 100 μM GTP in pipette, 10 μM ACh, outside-out
# In short: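 Cultured atrial myocytes from 1-day-old rats; outside-out patches at −60 mV, 24–26°C. Pipette held […] 100 μM GTP, GTP plus 4 mM ATP, or these plus atrial cytosolic fraction (5 mg protein/ml). Symmetrical 140 mM KCl, 0.5 mM MgCl2, 5 mM EGTA, 10 mM HEPES, pH 7.2. nPo from 1–2 min of recording.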
# KACh channel [4] = target: T1, KACh channel; assay type: cell-based
# In short: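 Inside-out patches from cultured newborn-rat atrial cells, 10 μM ACh in pipette, −60 mV, 24–26°C. Channels were activated by 100 μM GTP in the bath, then 4 mM ATP was added, with free Mg2+ held at 0.5 mM. nPo from 1–2 min of recording. Open and closed times came from maximum-likelihood fits of idealized records to schemes with 2–3 closed and two open states, using patches with ≤4 open levels.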
# KACh channel [5] = target: T1, KACh channel; settings: cited from earlier work; for effect on KACh channel activity: physiological concentrations, ref Hong et al. 1996
# KATP channel = KATP channel (Rattus norvegicus, UniProt P70673); assay: KATP channel, inside-out patches from adult rat ventricular cells; assay type: cell-based; settings: PIP2 applied soon after patch excision
# In short: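 KATP channels that appeared on forming inside-out patches were tested with 5 μM arachidonic acid on the cytoplasmic side. In some patches channels were first allowed to run down, then briefly exposed to 3 mM ATP to reactivate them before fatty acid was applied. Recordings were at 24–26°C; 2 μM was also tested (n = 3).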
# [6] = K 1/2 (effect on ATP-dependent gating of KACh channel)
# [7] = read-out: K 1/2 (effect on ATP-dependent gating of KACh channel)
# KATP channel, sequence (P70673 whole entry): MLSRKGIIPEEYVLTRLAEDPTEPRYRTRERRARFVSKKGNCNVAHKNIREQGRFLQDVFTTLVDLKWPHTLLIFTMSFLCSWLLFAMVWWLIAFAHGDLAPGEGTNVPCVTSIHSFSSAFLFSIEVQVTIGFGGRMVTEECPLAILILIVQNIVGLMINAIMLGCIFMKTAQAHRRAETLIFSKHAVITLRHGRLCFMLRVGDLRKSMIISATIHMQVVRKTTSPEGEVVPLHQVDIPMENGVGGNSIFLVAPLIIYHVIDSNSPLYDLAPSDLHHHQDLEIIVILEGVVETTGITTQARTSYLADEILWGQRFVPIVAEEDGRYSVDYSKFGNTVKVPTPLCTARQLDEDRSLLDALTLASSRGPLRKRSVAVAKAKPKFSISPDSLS
# KATP channel, sequence (Q63563 whole entry partner): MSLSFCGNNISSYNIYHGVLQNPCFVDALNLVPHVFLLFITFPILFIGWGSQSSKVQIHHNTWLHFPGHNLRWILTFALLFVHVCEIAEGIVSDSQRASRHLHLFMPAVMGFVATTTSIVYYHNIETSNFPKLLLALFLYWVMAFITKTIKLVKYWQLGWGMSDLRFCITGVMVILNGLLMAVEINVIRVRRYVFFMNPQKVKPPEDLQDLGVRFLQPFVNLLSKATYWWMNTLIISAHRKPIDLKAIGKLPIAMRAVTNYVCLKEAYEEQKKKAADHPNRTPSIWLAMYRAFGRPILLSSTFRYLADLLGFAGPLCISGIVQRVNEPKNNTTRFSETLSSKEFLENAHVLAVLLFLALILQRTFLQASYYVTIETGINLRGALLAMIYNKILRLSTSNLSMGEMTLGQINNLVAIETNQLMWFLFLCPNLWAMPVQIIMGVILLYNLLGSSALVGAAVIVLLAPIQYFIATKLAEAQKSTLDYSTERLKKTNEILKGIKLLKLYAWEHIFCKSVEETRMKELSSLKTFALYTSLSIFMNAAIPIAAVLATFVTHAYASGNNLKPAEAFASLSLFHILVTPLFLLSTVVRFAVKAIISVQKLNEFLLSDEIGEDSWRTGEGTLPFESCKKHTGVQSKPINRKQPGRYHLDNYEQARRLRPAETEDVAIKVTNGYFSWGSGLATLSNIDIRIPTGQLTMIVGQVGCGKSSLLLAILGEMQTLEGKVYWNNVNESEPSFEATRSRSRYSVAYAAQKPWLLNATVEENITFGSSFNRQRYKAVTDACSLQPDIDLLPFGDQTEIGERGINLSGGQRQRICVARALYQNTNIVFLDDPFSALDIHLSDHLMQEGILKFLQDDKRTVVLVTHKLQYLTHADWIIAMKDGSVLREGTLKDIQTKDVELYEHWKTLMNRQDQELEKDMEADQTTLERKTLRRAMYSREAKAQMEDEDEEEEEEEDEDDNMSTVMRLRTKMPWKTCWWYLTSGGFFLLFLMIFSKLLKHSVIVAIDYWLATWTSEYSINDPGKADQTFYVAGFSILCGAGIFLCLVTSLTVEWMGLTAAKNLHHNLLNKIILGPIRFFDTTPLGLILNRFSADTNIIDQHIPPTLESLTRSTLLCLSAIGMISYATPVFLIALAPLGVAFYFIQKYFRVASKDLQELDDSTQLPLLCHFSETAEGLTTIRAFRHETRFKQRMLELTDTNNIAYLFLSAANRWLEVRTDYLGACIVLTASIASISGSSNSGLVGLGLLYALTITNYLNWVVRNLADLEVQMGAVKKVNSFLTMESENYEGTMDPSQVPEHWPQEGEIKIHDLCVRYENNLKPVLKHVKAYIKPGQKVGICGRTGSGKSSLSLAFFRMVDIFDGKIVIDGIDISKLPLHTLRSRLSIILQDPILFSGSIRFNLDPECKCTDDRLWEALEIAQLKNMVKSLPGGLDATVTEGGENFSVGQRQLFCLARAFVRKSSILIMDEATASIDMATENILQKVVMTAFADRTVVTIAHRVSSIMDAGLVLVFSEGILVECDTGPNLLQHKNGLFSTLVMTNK
compound,measurement,setting,value
phosphatidylethanolamine,τo1,KACh channel [1],2.8 ± 0.5 ms
"CCCCCCCCCCCCCCCCCC(=O)O [Stearic acid (18:0), Stearic acid]",K 1/2 (effect on ATP-dependent gating of KACh channel),KACh channel [2],No effect
CCCCC/C=C\C/C=C\CCCCCCCC(=O)O[C@@H](CO)COC(=O)CCCCCCCCCCCCCCCCC [1-stearoyl-2-linoleoyl-sn-glycerol],K 1/2 (effect on ATP-dependent gating of KACh channel),KACh channel [2],No effect
CCCCCC/C=C\CCCCCCCC(=O)OCC(O)CO (stereo not drawn) [1-monopalmitoleoylglycerol],IC50,KACh channel [2]; [6],52 ± 7 µM
CCCCC/C=C\C/C=C\C/C=C\C/C=C\CCCC(=O)O[C@@H](CO)COC(=O)CCCCCCCCCCCCCCCCC [1-stearoyl-2-arachidonoyl-sn-glycerol],K 1/2 (effect on ATP-dependent gating of KACh channel),KACh channel [2],No effect
Nc1ncnc2c1ncn2[C@@H]1O[C@H](COP(=O)(O)OP(=O)(O)OP(=O)(O)O)[C@@H](O)[C@H]1O [ATP],activation of K1 channel,K1 channel,quickly activated
same,channel activity (nPo) with ATP versus without,KACh channel [3],approximately fivefold higher
same,increase in nPo,"KACh channel [4]; 4 mM ATP added to GTP, inside-out patches",approximately fivefold increase
same,mean closed time of long closings (C1),"KACh channel [4]; 4 mM ATP, inside-out patches",62 ms
same,Hill coefficient of [ATP]–nPo relationship,KACh channel [4]; n = 3,1.9 ± 0.2
"CCCCCCCC(=O)O [Caprylic acid (8:0), Caprylic acid]",K 1/2 (effect on ATP-dependent gating of KACh channel),KACh channel [2],No effect
CCCCCCCCCCCCCC(=O)O[C@@H]1[C@@H](C)[C@@]2(O)[C@@H](C=C(CO)C[C@]3(O)C(=O)C(C)=C[C@@H]23)[C@@H]2C(C)(C)[C@]12OC(C)=O [Phorbol myristate acetate],K 1/2 (effect on ATP-dependent gating of KACh channel),KACh channel [2],No effect
"CCCCC/C=C/C/C=C/CCCCCCCC(=O)O [Linoelaidic acid [t,t-18:2 (n-6)], Linoelaidic acid]",IC50,KACh channel [2]; [7],3.2 ± 0.6 µM
CCCCC/C=C\C/C=C\C/C=C\C/C=C\CCCCO [Arachidonyl alcohol],IC50,KACh channel [2]; [7],44 ± 7 µM
NCCCCNCCCN [Spermidine],K 1/2 (effect on ATP-dependent gating of KACh channel),KACh channel [2],No effect
"CCCCCCCC/C=C\CCCCCCCC(=O)O [Oleic acid [18:1 (n-9)], Oleic acid]","inhibition of ATP-dependent gating, extracellular application","KACh channel [2]; 5 μM in the pipette solution (extracellular), after 5 min, n = 4 each",did not inhibit
same,Hill coefficient of inhibition,"KACh channel [2]; ATP-modified KACh channels, inside-out",~2
same,IC50,KACh channel [2]; [6],1.5 ± 0.2 µM
same,inhibition at 50 µM,"KACh channel [2]; read-out: partial inhibition of ATP-dependent gating, extracellular application",65 ± 6%
same,inhibitory potency after incubation,KACh channel [2]; room temperature or 37°C for 30 min,reduced their inhibitory potency significantly
same,effect on PIP2-dependent gating of KACh channel,KACh channel [1]; 2 μM fatty acid applied with 30 μM PIP2,inhibited
"CCCCCC/C=C\CCCCCCCC(=O)O [Palmitoleic acid [16:1 (n-7)], Palmitoleic acid]",IC50,KACh channel [2]; [6],10.5 ± 2.4 µM
Nc1nc2c(ncn2[C@@H]2O[C@@H]3COP(=O)(O)O[C@H]3[C@H]2O)c(=O)[nH]1 [cGMP],effect on KACh channel activity,KACh channel [5],no significant effect
O=P(O)(O)OCC(O)CO (stereo not drawn) [Glycerophosphate],K 1/2 (effect on ATP-dependent gating of KACh channel),KACh channel [2],No effect
"phosphatidylinositol-4,5-bisphosphate [PIP2]",effect on rundown of KATP channels,KATP channel,prevented rundown
same,open time constant of second open state,KACh channel [1]; 30 μM PIP2 after GTPγS (100 μM) activation,2.6 ± 0.3 ms and 2.6 ms
same,increase in channel activity,KACh channel [1]; 30 μM PIP2 after GTPγS activation,approximately twofold increase
CCCCCCCC/C=C\CCCCCCCC(=O)OCC(CO)OC(C)=O (stereo not drawn) [1-oleoyl-2-acetylglycerol],IC50,KACh channel [2]; [6],22 ± 3 µM
"CCCCCCCC/C=C/CCCCCCCC(=O)O [Elaidic acid [t-18:1 (n-9)], Elaidic acid]",IC50,KACh channel [2]; [6],21.6 ± 4.8 µM
"CCCCCCCC/C=C\CCCCCCCC(=O)OCC(CO)OC(=O)CCCCCCC/C=C\CCCCCCCC (stereo not drawn) [1,2-dioleoylglycerol]",IC50,KACh channel [2]; [6],21 ± 3 µM
"CCCCCCCC/C=C\CCCCCCCCCCCCCC(=O)O [Nervonic acid [24:1 (n-9)], Nervonic acid]",IC50,KACh channel [2]; [7],12.5 ± 2.1 µM
NCCCNCCCCNCCCN [Spermine],K 1/2 (effect on ATP-dependent gating of KACh channel),KACh channel [2],No effect
"CCCCCCCCCCCCCCCC(=O)O [Palmitic acid (16:0), Palmitic acid]",K 1/2 (effect on ATP-dependent gating of KACh channel),KACh channel [2],No effect
CCCCCCCC/C=C\CCCCCCCC(=O)OC(CO)CO [2-monooleoylglycerol],IC50,KACh channel [2]; [6],48 ± 8 µM
CCCCC/C=C\C/C=C\C/C=C\C/C=C\CCCC(=O)OC [Arachidonic acid methyl ester],IC50,KACh channel [2]; [7],12 ± 3 µM
CCCCC/C=C\C\C=C/C=C/C=C/[C@@H](SC[C@H](NC(=O)CC[C@H](N)C(=O)O)C(=O)NCC(=O)O)[C@@H](O)CCCC(=O)O [Leukotriene C4],K 1/2 (effect on ATP-dependent gating of KACh channel),KACh channel [2],No effect
O=P(O)(O)O[C@@H]1[C@H](O)[C@H](O)[C@@H](OP(=O)(O)O)[C@H](OP(=O)(O)O)[C@H]1O [inositol trisphosphate],effect on KACh channel activity,KACh channel [5],no significant effect
"CCCCCCCCCCCCC/C=C/[C@@H](O)[C@@H](N)CO [Sphingosine (D-form), Sphingosine]",K 1/2 (effect on ATP-dependent gating of KACh channel),KACh channel [2],No effect
"CC/C=C\C/C=C\C/C=C\CCCCCCCC(=O)O [α-linolenic acid [18:3 (n-3)], α-linolenic acid]",IC50,KACh channel [2]; [7],6.2 ± 0.8 µM
phosphatidylcholine,τo1,KACh channel [1],2.5 ± 0.6 ms
"CCCCCCCC(=O)OCC(CO)OC(=O)CCCCCCC (stereo not drawn) [1,2-dioctanoylglycerol]",IC50,KACh channel [2]; [6],2.8 ± 0.4 µM
CCCCCCCC/C=C\CCCCCCCC(=O)OCC(O)CO (stereo not drawn) [1-monooleoylglycerol],IC50,KACh channel [2]; [6],42 ± 6 µM
[Ca+2] [Ca^2+],effect on open time constant of the KACh channel,"KACh channel [5]; at concentrations above 30 μM, ref Kim 1991",decreased
same,effect on KACh channel activity,KACh channel [5],no significant effect
"CC/C=C\C/C=C\C/C=C\C/C=C\C/C=C\C/C=C\CCC(=O)O [Docosahexaenoic acid [22:6 (n-3)], Docosahexaenoic acid]",IC50,KACh channel [2]; [6],1.4 ± 0.2 µM
CCCCC[C@H](O)/C=C/[C@H]1[C@H](O)CC(=O)[C@@H]1CCCCCCC(=O)O [Prostaglandin E1],K 1/2 (effect on ATP-dependent gating of KACh channel),KACh channel [2],No effect
CCCCC/C=C\C/C=C\CCCCCCCC(=O)OCC(O)CO (stereo not drawn) [1-monolinoleoylglycerol],IC50,KACh channel [2]; [6],8.4 ± 2.2 µM
Lysophosphatidylethanolamine,K 1/2 (effect on ATP-dependent gating of KACh channel),KACh channel [2],No effect
"CC/C=C\C/C=C\C/C=C\C/C=C\C/C=C\CCCC(=O)O [Eicosapentaenoic acid [20:5 (n-3)], Eicosapentaenoic acid]",IC50,KACh channel [2]; [6],5.6 ± 2.2 µM
CCCCCCCCCCCCCC=CC(O)C(CO)NC(C)=O (stereo not drawn) [Ceramide (C-2)],K 1/2 (effect on ATP-dependent gating of KACh channel),KACh channel [2],No effect
OCC(O)CO [Glycerol],K 1/2 (effect on ATP-dependent gating of KACh channel),KACh channel [2],No effect
albumin: fatty acid–free bovine serum albumin,reversal of inhibition of ATP-dependent gating,KACh channel [2],almost complete reversal
same,reversal of inhibition of ATP-dependent gating,KACh channel [2]; listed as fatty acid-free albumin,completely remove
Phosphatidylserine,K 1/2 (effect on ATP-dependent gating of KACh channel),KACh channel [2],No effect
